Experimental data reported in PubChem BioAssay.
Activity calls are given as the source filed them.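 The calls were made as follows, unless noted: active = inhibition above 20% together with a positive visual image hit; inconclusive = visual image hit but inhibition not above 20%; inactive = no visual image hit.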

Tests used:
[1] = inhibitors of TNFa-induced NFkB p65 translocation, primary screen, imaging, HUVEC, MLSMR starter and 10KST1 sets (AID 438); conditions: HUVEC TNFa-induced p65 nuclear translocation; cell count: measured here: nuclei count (cytotoxicity indicator), at 2.08 µM; inhibition: at 2 µM, stronger effect = higher value, 0% TNFa-plus-vehicle, 100% no-TNFa wells;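 also: compound added about 3h40 before a 20 min TNFalpha stimulation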;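 as to inhibition: signal is the nuclear over cytoplasmic p65 intensity ratio per well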
[2] = reduction of polyQ htt aggregates in cells – imaging, exon1htt(103Q)mCFP cells, high-content imaging, primary screen (AID 483;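 active = visual image review flags a hit and inhibition of aggregation exceeds 20%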;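 also: compound exposure lasted 3 days before fixation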;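 as to nuclei count: percent of the per-plate median nuclei count of sample wells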); conditions: exon1htt(103Q)mCFP cell line, aggregate imaging, at 2 µM; inhibition of aggregation: stronger effect = higher value; nuclei count: measured here: cell count, toxicity
[3] = endothelial E-selectin expression blockers – imaging, HUVEC, immunofluorescence, MLSMR starter and 10KST1 sets, primary screen (AID 487;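 active = visually confirmed hit in the image check and inhibition above 20%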;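 as to inhibition: signal is fraction of cell area covered by stained E-selectin grains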;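 as to nuclei count: 100% = median nuclei count of all wells on the same plate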); conditions: HUVEC TNFalpha-induced E-selectin immunofluorescence imaging, at 2 µM; inhibition: stronger effect = higher value; nuclei count: measured here: cell number, toxicity
[4] = target: Voltage-gated potassium channel subunit beta-2 (Rattus norvegicus) (UniProt P62483); test: inhibitors of rat Kvbeta2 reductase activity – biochemical, NADPH fluorescence, primary screen (AID 622;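 active = fluorescence slope higher than the sample average by over 3 SD, cut at about -0.22 in these data, passing the limit was not always enough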;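 also: slope of raw intensity against log time taken from 70 to 1610 s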); conditions: recombinant KvBeta, 4-cyanobenzaldehyde reduction, at 10 µM, stronger effect = higher value
[5] = target: Voltage-gated potassium channel subunit beta-2 (Rattus norvegicus) (UniProt P62483); test: enhancers of rat Kvbeta2 NADPH turnover – biochemical, NADPH fluorescence, primary screen (AID 623;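 active = NADPH fluorescence slope more negative than the mean of all samples by about 3 SD, 99.7% confidence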;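 also: fluorescence intensity change per second fitted from 20 to 320 s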); conditions: Recombinant KvBeta, NADPH fluorescence decrease slope, 10 min; at 10 µM; stronger effect = lower value
[6] = target: Muscarinic acetylcholine receptor M4 (Homo sapiens) (UniProt P08173); test: M4-linked GIRK flux change, two-sided – cell-based, HEK293 M4/GIRK, thallium flux, BTC-AM, M4 allosteric agonist project, primary screen (AID 625;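 active = fluorescence slope after compound addition differing from the mean of all tested samples at 99.7% confidence, mostly higher but some lower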;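 also: thallium influx through GIRK channels coupled to M4 in HEK293 cells with BTC-AM dye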); conditions: at 10 µM, actives lie on both sides
In short: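 Material: M4/GIRK1/GIRK2 stable HEK293 cell line. Medium: pH 7.3 thallium assay buffer. Dosing: single compound concentration, 10 µM final. Schedule: 1 h dye loading, 2 min kinetic read. Measured by: kinetic fluorescence with BTC-AM dye. Read-out: post-addition slope, 15–24 s, of baseline-normalized fluorescence. Benchmarks: carbachol and DMSO controls.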

[7] = blockers of RIG-like receptor reporter activation – cell-based, Sendai virus stimulus, luciferase, 10K MLSCN set, TLR/RLR signaling modifier project, primary screen (AID 602276;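 active = inhibition at or above 50% at 10 µM; inactive = inhibition below 50%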;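 also: firefly luciferase from ISG56 promoter only with Renilla not read in this screen; 0% = Sendai virus plus DMSO and 100% = medium plus DMSO without virus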); conditions: HEK293 RL24 IRF3 luciferase reporter, at 10 µM, stronger effect = higher value
[8] = TLR3 IRF3 reporter activation blockers – cell-based, poly I:C stimulus, luciferase, 10K MLSCN set, primary screen (AID 602277;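 active = inhibition of the reporter signal at or above 50%; inactive = inhibition below 50%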); conditions: HEK293-TLR3 RL24 IRF3 luciferase reporter, at 10 µM, stronger effect = higher value

Sequence of Muscarinic acetylcholine receptor M4 (Homo sapiens) (P08173 whole entry, looked up): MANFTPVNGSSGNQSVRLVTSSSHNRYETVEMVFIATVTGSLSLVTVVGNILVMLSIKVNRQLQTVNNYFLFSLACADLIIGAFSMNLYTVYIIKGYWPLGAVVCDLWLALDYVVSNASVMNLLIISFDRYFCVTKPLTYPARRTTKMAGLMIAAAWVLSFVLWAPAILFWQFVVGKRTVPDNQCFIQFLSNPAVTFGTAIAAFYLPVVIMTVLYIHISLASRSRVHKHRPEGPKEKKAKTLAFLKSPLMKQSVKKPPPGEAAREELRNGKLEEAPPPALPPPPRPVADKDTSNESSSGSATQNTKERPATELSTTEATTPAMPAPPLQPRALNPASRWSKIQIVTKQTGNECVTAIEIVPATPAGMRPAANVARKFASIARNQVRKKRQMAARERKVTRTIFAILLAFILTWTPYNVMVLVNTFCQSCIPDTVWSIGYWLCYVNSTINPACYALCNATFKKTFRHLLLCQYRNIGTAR
Sequence of Voltage-gated potassium channel subunit beta-2 (Rattus norvegicus) (P62483 whole entry, looked up): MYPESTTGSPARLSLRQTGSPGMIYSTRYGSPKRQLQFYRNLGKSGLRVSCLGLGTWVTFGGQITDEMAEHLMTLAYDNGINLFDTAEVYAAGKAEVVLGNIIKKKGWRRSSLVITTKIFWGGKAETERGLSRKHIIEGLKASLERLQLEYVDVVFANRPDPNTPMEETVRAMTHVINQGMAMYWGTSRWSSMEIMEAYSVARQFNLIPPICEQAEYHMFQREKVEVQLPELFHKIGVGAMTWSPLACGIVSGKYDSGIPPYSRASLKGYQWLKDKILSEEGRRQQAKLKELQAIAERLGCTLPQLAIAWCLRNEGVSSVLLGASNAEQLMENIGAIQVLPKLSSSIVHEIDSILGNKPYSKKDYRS

SMILES	cell count [1]	inhibition [1]	inhibition of aggregation [2]	nuclei count [2]	inhibition [3]	nuclei count [3]	fluorescence slope [4]	NADPH fluorescence slope [5]	fluorescence slope [6]	inhibition [7]	inhibition [8]
COc1cccc(OCc2nc3c4cnn(-c5ccccc5)c4ncn3n2)c1	418	-6.7% (inactive)	-8.8% (inactive)	104%	-118% (inactive)	110%	-0.576 (inactive)	1.4e-05 (inactive)	0.00593 (inactive)	8.13% (inactive)	-16.4% (inactive)
CC(O)CN(Cc1cccc(Cl)c1)CC(C)O (configuration not stated)	473	0.5% (inactive)	1.4% (inactive)	100%	10.2% (inactive)	95.1%	-0.431 (inactive)	1.1e-05 (inactive)	0.00551 (inactive)	18.8% (inactive)	19.5% (inactive)
COc1ccc(OC)c(C2=NOC(C(=O)Nc3cccnc3)C2)c1 (configuration not stated)	738	-14.3% (inactive)	-1.9% (inactive)	100%	-31.9% (inactive)	93%	-0.561 (inactive)	5.2e-07 (inactive)	0.00522 (inactive)	4.03% (inactive)	2.04% (inactive)
COC(=O)C1=C(C)Nc2nnnn2C1c1ccc(Cl)cc1Cl (configuration not stated)	433	7.3% (inactive)	-5.9% (inactive)	105%	1.2% (inactive)	105%	-0.482 (inactive)	-4.5e-05 (inactive)	0.0056 (inactive)	13.6% (inactive)	19.3% (inactive)
CCNc1nc(NC(C)C)nc(N(C#N)CCOc2ccc(Cl)cc2Cl)n1	603	-8.6% (inactive)	20.7% (inactive)	98.5%	-123% (inactive)	96.3%	-0.446 (inactive)	-3.7e-05 (inactive)	0.00644 (inactive)	15.5% (inactive)	-2.09% (inactive)
O=C(c1ccccc1)c1coc2ccc(O)c(CN3CCOCC3)c12	651	-5.8% (inactive)	8.4% (inactive)	77.4%	1.5% (inactive)	102%	-0.577 (inactive)	3.5e-06 (inactive)	0.00407 (inactive)	14.5% (inactive)	18.2% (inactive)
CCOc1ccccc1N1C(=O)CC(Sc2ncccc2C(=O)O)C1=O (configuration not stated)	890	-0.7% (inactive)	-13.3% (inactive)	105%	-111% (inactive)	136%	-0.46 (inactive)	-8.3e-07 (inactive)	0.00417 (inactive)	12.2% (inactive)	13.4% (inactive)
O=c1c2ccccc2c(C=Nc2ccc(Cl)cn2)c(O)n1-c1cc(Cl)ccc1N1CCOCC1	164	14.4% (inactive)	-6.2% (inactive)	83.8%	-0.8% (inactive)	90.3%	-0.551 (inactive)	-6e-05 (inactive)	0.00995 (inactive)	7.35% (inactive)	-5.13% (inactive)
CCNC(=O)COc1ccc(Br)cc1Cl	302	0% (inactive)	-7.5% (inactive)	93.8%	0.5% (inactive)	109%	-0.547 (inactive)	2.4e-05 (inactive)	0.00609 (inactive)	-12.6% (inactive)	-57.4% (inactive)
COCn1c(COc2ccccc2)nc2ccccc21	478	9.6% (inactive)	-10.6% (inactive)	114%	29% (inactive)	123%	-0.248 (inactive)	-1.5e-05 (inactive)	0.00599 (inactive)	-20.6% (inactive)	-112% (inactive)
CCNC(=O)CC1C(=O)N(c2ccc(F)cc2)C(=O)N1CCC(C)C (configuration not stated)	357	-10.8% (inactive)	17.4% (inactive)	92.3%	-21.1% (inactive)	106%	-0.525 (inactive)	-5.9e-06 (inactive)	0.00457 (inactive)	4.4% (inactive)	15.9% (inactive)
O=C(c1ccc(-c2cccc(C(F)(F)F)c2)o1)N1CCOCC1	482	4.3% (inactive)	-17.9% (inactive)	117%	10.8% (inactive)	99.9%	-0.544 (inactive)	-3.4e-05 (inactive)	0.00523 (inactive)	-39.9% (inactive)	-93.2% (inactive)
Cc1cc2c(=O)n(CC(=O)N3CCN(c4ccccc4)CC3)cnc2s1	632	-22.3% (inactive)	0.5% (inactive)	105%	2.7% (inactive)	94.9%	-0.595 (inactive)	1.9e-06 (inactive)	0.0045 (inactive)	7.52% (inactive)	14.5% (inactive)
CC(=O)Nc1ccc(Oc2cc(C#N)c(C#N)cc2N2CCCCCC2)cc1	305	-7.7% (inactive)	-9.6% (inactive)	91.5%	-62.5% (inactive)	127%	-0.377 (inactive)	2.3e-05 (inactive)	0.00486 (inactive)	13.8% (inactive)	21.8% (inactive)
CCN1CCN(C(=O)c2ccc3c(=O)n(CCC4=CCCCC4)c(=O)[nH]c3c2)CC1	465	3.4% (inactive)	-14% (inactive)	95.8%	-29.3% (inactive)	114%	-0.576 (inactive)	-7.8e-05 (inactive)	0.00535 (inactive)	-36.8% (inactive)	-73.5% (inactive)
Cc1nnc(C)n1/N=C/c1cccc(Oc2ccccc2)c1	344	-0.6% (inactive)	0.1% (inactive)	102%	-5.9% (inactive)	106%	-0.462 (inactive)	1.6e-05 (inactive)	0.00567 (inactive)	21.3% (inactive)	31.8% (inactive)
COc1ccc(C(CNC(=O)CN2C(=O)NC3(CC(C)CC(C)(C)C3)C2=O)N2CCOCC2)cc1 (configuration not stated)	427	8.4% (inactive)	13.7% (inactive)	97.7%	-57% (inactive)	115%	-0.413 (inactive)	3.8e-05 (inactive)	0.00559 (inactive)	-2.17% (inactive)	-5.07% (inactive)
CC(NC(=O)c1ccc(F)cc1)C(c1cccs1)N1CCN(C)CC1 (configuration not stated)	466	-7.5% (inactive)	-8.9% (inactive)	93.6%	23% (inactive)	92.2%	-0.424 (inactive)	-5e-05 (inactive)	0.00581 (inactive)	5.9% (inactive)	15.9% (inactive)
Cc1cc(NC(=O)NC(=O)c2cccc(OC(F)(F)C(F)F)c2)n[nH]1	520	-14% (inactive)	-5.5% (inactive)	76.8%	-45% (inactive)	102%	-0.539 (inactive)	0.000153 (inactive)	0.00729 (inactive)	-14.7% (inactive)	-48.5% (inactive)
C=C(C)COc1ccc(-c2nc(N)ncc2Oc2ccccc2OCC)c(O)c1	291	-11% (inactive)	-19.9% (inactive)	111%	-17.8% (inactive)	114%	-0.655 (inactive)	4.1e-05 (inactive)	0.00507 (inactive)	17.7% (inactive)	-3.29% (inactive)
Cc1ccc(NC(=O)CSc2nnc(CCCCCNC(=O)OC(C)(C)C)o2)c(C)c1	630	-9.5% (inactive)	28.5% (inactive)	94.7%	-28.9% (inactive)	102%	-0.546 (inactive)	-4e-05 (inactive)	0.00541 (inactive)	14.7% (inactive)	12.1% (inactive)
CC(C)(C)n1nnnc1C(c1cccc(C#N)c1)N1CCC(Cc2ccccc2)CC1 (configuration not stated)	613	-13.9% (inactive)	30.1% (inactive)	81.1%	-8% (inactive)	128%	-0.571 (inactive)	-3.4e-05 (inactive)	0.00477 (inactive)	25.2% (inactive)	36.8% (inactive)
CCOC(=O)Nc1c(C(=O)OC)[nH]c2cccc(OC)c12	526	-0.5% (inactive)	-15.7% (inactive)	109%	-32.4% (inactive)	126%	-0.478 (inactive)	3e-05 (inactive)	0.00517 (inactive)	-7.18% (inactive)	-3.25% (inactive)
COc1cc(C(N)=O)ccc1OCc1ccccc1	364	14% (inactive)	-5.1% (inactive)	107%	-51.6% (inactive)	110%	-0.472 (inactive)	-7.2e-06 (inactive)	0.00562 (inactive)	-12.9% (inactive)	-32.5% (inactive)
COC(=O)c1cn(-c2ccccc2)nc1C(=O)OC	232	5.8% (inactive)	-0.8% (inactive)	92.6%	24% (inactive)	77.4%	-0.441 (inactive)	-7.4e-05 (inactive)	0.00607 (inactive)	4.01% (inactive)	1.15% (inactive)
O=C(Cn1cccc1)N1CCN(C(c2ccccc2)c2ccccc2)CC1	337	-8.9% (inactive)	-11.9% (inactive)	110%	-52.8% (inactive)	107%	-0.213 (inactive)	-1.1e-05 (inactive)	0.00614 (inactive)	13.3% (inactive)	22% (inactive)
Cc1ccc2nsnc2c1S(=O)(=O)N1CCN(Cc2ccc3c(c2)OCO3)CC1	486	-13.1% (inactive)	-11.5% (inactive)	108%	-9.8% (inactive)	83.9%	-0.468 (inactive)	-4.9e-05 (inactive)	0.00415 (inactive)	12.5% (inactive)	27.7% (inactive)
